Compound activity: PubChem BioAssay, several laboratories
UBC9 SUMO inh: inhibitors of in vitro SUMOylation cascade, primary screen, biochemical, HTRF, uHTS | inhibition, % at 35 µM | HTRF SUMOylation assay, SAE1/SAE2 + UBC9 | hit rate 0.36% among 290,000 | SUMO-conjugating enzyme UBC9 (Homo sapiens), P63279; in the data active means inhibition above about 50%, passing the limit was not always enough
CTSL1 counter: Fasciola hepatica cathepsin L1 inhibitors, primary screen, counter-screen for PFM18AAP inhibitor project, biochemical, QFRET, fluorogenic peptide substrate; recombinant F. hepatica cathepsin L1, Z-Leu-Arg-MCA fluorescence; inhibition, % at 5.96 µM; AID 1906, 2009; hit rate 0.49% among 300,000;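 active means inhibition above the mean of all tested compounds plus 3 SD, set per screening campaign, cut at about 17% in these data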;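 further: 0% = plate median of test compound wells and 100% = 1 µM Z-Phe-Ala-diazomethylketone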
T cell HTS: modulators of CD8 T cell-vesicle binding, primary screen, mouse 2C CD8+ T cells, flow cytometry; 2C CD8+ T cell-vesicle binding; hits give low values; response (vesicle binding), % at 7 µM; AID 2052, 2009; hit rate 0.068% among 330,000;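 active means response, share of CD8 T cells binding vesicles, and their 90th percentile fluorescence all below set limits, cut at about 80% in these data, passing the limit was not always enough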;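 further: values below 100% mean blocked vesicle binding to the CD8+ T cells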
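Test system: purified 2C TCR transgenic mouse naive CD8+ T cells. Probe or stimulus: QL9-peptide-loaded Drosophila micro-vesicles bearing Ld, ICAM-1 and B7-1. Incubation: binding step 1.5 h, 37 °C, antibody labelling 20 min, ice. Measured by: flow cytometry of vesicle-bound cells.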
p-CIP stab down: p/CIP-EGFP fusion destabilizers, primary screen, fluorescence, F442A cells; 16 h; decrease of EGFP signal, % at 10 µM; hit rate 0.01% among 290,000; AID 1984, 2009;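 active means EGFP signal decrease of at least 30% at 10 µM or well 3 SD below plate mean, unless failing retest; inactive means the rest, including hits failing retest or dose response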
IMP-1 inh: IMP-1 metallo-beta-lactamase inhibitors, primary screen, biochemical, epi-absorbance readout, Pseudomonas aeruginosa enzyme. metallo-beta-lactamase IMP-1 (Pseudomonas aeruginosa). purified IMP-1, nitrocefin hydrolysis, epi-absorbance fluorescence. inhibition, % at 5.6 µM. hit rate 0.45% among 290,000. AID 1556, 2009;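 active means inhibition above the mean plus 3 SD of all compounds in the same screening run, cut at about 4.5% in these data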;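 further: 0% = IMP-1 with DMSO and 100% = DMSO wells lacking enzyme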
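Assay system: purified recombinant IMP-1 beta-lactamase. Input: IMP-1 0.2 nM before substrate addition. Buffer or medium: Zinc- and detergent-supplemented HEPES buffer, pH 7.1. Schedule: 25 °C, 15 min preincubation, 25 min reaction. Signal: Epi-absorbance fluorescence, 480 nm excitation, 530 nm emission. Evaluation: percent inhibition from optical density relative to buffer-blank wells.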
VIM-2 inhibitor: VIM-2 metallo-beta-lactamase inhibitors, primary screen, biochemical, epi-absorbance readout, Pseudomonas aeruginosa enzyme | purified VIM-2, nitrocefin hydrolysis, epi-absorbance fluorescence | hit rate 0.89% among 290,000 | inhibition, % at 5.6 µM | AID 1527, 2009;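 active means inhibition above the mean of all tested compounds plus 3 SD, cutoff set per screening run, cut at about 7.5% in these data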;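 further: red hydrolysis product quenches plate fluorescence so inhibitors raise well fluorescence; 0% = enzyme with DMSO and 100% = DMSO without enzyme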
Active calls of the source: *; i = inactive; ? = inconclusive; nt = no result given. Only some compounds are listed: those with a hit (about 1.9% of all), similar ones and a draw of the others.

SMILES	UBC9 SUMO inh	CTSL1 counter	T cell HTS	p-CIP stab down	IMP-1 inh	VIM-2 inhibitor
COc1cccc(Nc2nc3ccccc3n3cnnc23)c1	21	1	543	-3	-4	7.8*
Cc1ccc(NC(=O)c2sc3nc4c(c(-c5ccco5)c3c2N)CCC4)cc1	21	5	448	-3	-2	1
COc1ccc2oc(C(=O)OCC(=O)N(Cc3ccccc3)C(C)(C)C)c(C)c2c1	-6	3	194	-2	-1	-1
CCc1c(C)nc2ncnn2c1NCCc1ccc(OC)cc1	14	1	294	-11	-4	8.9*
Cc1ccc(Nc2cc(C)nn2-c2nc(C)cc(C)n2)cc1	6	2	159	-4	-7	7.8*
COc1ccc(C=Nc2cccc3c(=O)[nH][nH]c(=O)c23)c2ccccc12	9	3	224	-14	27*	-1
CCC1CCC(C(=O)NC(CCSC)C(=O)NCCN(CC(C)C)CC(C)C)CC1 (stereo not given)	3	31*	432	8	-2	-1
C=CCn1c2ccccc2c2nnc(SCC(N)=O)nc21	2	2	178	11	-2	8.9*
CC(=O)Nc1ccc(Nc2cc(C)c3ccccc3n2)cc1	6	1	190	-4	-3	-1
CN(C)c1cccc(C(=O)OCCCC(=O)c2ccc(F)cc2)c1	nt	nt	285	nt	nt	nt
CCOc1ccccc1NC(=O)CSc1nnnn1C1CCCC1	-1	-5	450	-7	-4	0
O=C(NCc1ccco1)c1nn2c(C(F)(F)F)cc(-c3cccs3)nc2c1Cl	39	1	722	0	-2	2
CCCCn1c(N)c(N(CCC(C)C)C(=O)CC2CCCC2)c(=O)[nH]c1=O	nt	0	555	nt	nt	nt
COc1ccc(S(=O)(=O)Nc2cc(Sc3ncn[nH]3)c(O)c3ccccc23)cc1	88*	nt	nt	-27	-7	7
Cc1cccc(NC(=O)C2CCCN(S(=O)(=O)c3ccc4[nH]c(=O)ccc4c3)C2)c1 (stereo not given)	11	3	146	-3	-3	-3
C=CCc1c(C)nc(SC)nc1Nc1ccc(C(=O)O)cc1	12	1	258	5	-3	1
Cc1ccc(NC(=O)C2CC(=O)Nc3nncn32)cc1 (stereo not given)	31	1	893	-3	-1	-2
COC(=O)[C@@H]1CCCN1C(=O)[C@@H](NC(=O)OC(C)(C)C)C(C)C	nt	0	nt	nt	nt	nt
COc1ccc(C(O)c2coc3ccc(O)c(CN(C)C)c23)cc1 (stereo not given)	5	-1	6.9*	8	-4	-1
COc1ccc(NC(=O)NCc2cccnc2)c(OC)c1	10	5	232	-14	16*	0
COc1ccc(CN2CC(C(=O)NCCCN3CCOCC3)CC2=O)cc1 (stereo not given)	-1	21*	221	-5	-1	-2
CN(CCc1ccccc1)C1CCCN(S(=O)(=O)CC(F)(F)F)C1 (stereo not given)	22	19*	462	-1	-1	-1
CCCCc1cc(=O)oc2c3c(cc(OCC(=O)NCCCO)c12)OC(C)(C)CC3	33	-2	203	-8	-1	-2
CC[n+]1c(/C=C/N(C)c2ccccc2)oc2ccc(Cl)cc21	-2	5	282	-20	-4	1
CC(=O)c1ccc(N2CCN(C(=O)c3cc4c(C)nc5ccccc5c4o3)CC2)cc1	-1	-2	689	-5	-1	0
SMILES	UBC9 SUMO inh	CTSL1 counter	T cell HTS	p-CIP stab down	IMP-1 inh	VIM-2 inhibitor
O=C(Nc1ccccc1-c1nc2ccccc2s1)c1cccnc1Cl	58*	5	321	5	-2	0
CC(C)CC(NC(=O)C(NC(=O)OC(C)(C)C)C(C)C)C(=O)N1CCCC1C(N)=O (stereo not given)	4	18*	198	-6	-3	-2
COc1ccc(OC)c(-c2c3cc(O)c(=O)cc-3oc3cc(O)c(O)cc23)c1	?	-7	707	-59	4.7*	1
COc1cc(NC(=O)CCCl)cc(-n2cnnn2)c1	12	-2	212	5	-3	-2
CCc1ccc(NC(=O)C2CCCN2S(=O)(=O)c2ccc3c(c2)n(C)c(=O)c(=O)n3C)cc1 (stereo not given)	13	3	0	-5	-1	0
COc1cccc2c1-c1c(O)cccc1C2=O	9	4	346	-13	-1	11*
O=C1NC(=S)S/C1=C\c1ccc(SCc2ccco2)o1	63*	2	459	-6	9.7*	4
COc1ccc(NC(=O)Cc2nnc(SCC(=O)NC3CCCCC3C)n2C)cc1 (stereo not given)	10	0	178	-5	-2	-2
Cc1ccc(Cn2nnc3c(=O)[nH]c(C4CCN(S(=O)(=O)c5ccccc5F)CC4)nc32)cc1	-12	0	322	1	-3	-1
ON=C1c2cc(OCCN3CCCCC3)ccc2-c2ccc(OCCN3CCCCC3)cc21	3	0	258	-3	5.6*	6
Cc1cc(N2CCN(c3ccccc3)CC2)n2nnnc2n1	11	4	202	-6	-3	-4
O=C(CCl)N1N=C(c2ccco2)CC1c1cccs1 (stereo not given)	10	26*	637	0	0	-2
COc1ccc(OC)c(C(=O)c2coc3ccc(O)c(CN(C)C)c23)c1	24	0	258	8	-1	0
O=C(NCCN1CCCCCC1)C1CCC(CNS(=O)(=O)c2cccc3cccnc23)CC1 (stereo not given)	7	39*	345	-8	0	-3
Cn1c(C(=O)N2CCN(C(=O)c3ccco3)CC2)cc2c(=O)n(C)c3ccccc3c21	15	1	78	-13	-2	11*
COc1ccc(CN(CCC(c2ccccc2)c2ccc(OC(C)C)cc2)C(=O)CCl)cc1OC (stereo not given)	-29	36*	419	-7	-4	-1
COc1ccc(NC(=S)N2CCC(c3ccc(C)cc3)C2)cc1 (stereo not given)	13	1	4	-9	-3	-2
